Experimental data from ChEMBL document CHEMBL1125286, “Zatosetron, a potent, selective, and long-acting 5HT3 receptor antagonist: synthesis and structure-activity relationships” (J Med Chem, 1992).
One block for each molecule: values may come before it.

Assays:
[1] = molecular target: T1, Serotonin 3 (5-HT3) receptor (Rattus norvegicus) (UniProt P35563+Q9JJ16); experiment: 5-hydroxytryptamine 3 receptor antagonistic activity was measured by the inhibition of 5H+ T-induced bradycardia after iv administration of 1000 ug/kg dose in urethane-anesthetized rats; type: functional, organism-based
How it was run: (§1)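 Urethane-anesthetized rats. First 5HT challenge 30 μg/kg iv gives a transient bradycardia. Once heart rate is back at steady state (≤5 min), test compound or saline goes in via the femoral vein. 5HT 30 μg/kg iv is repeated 15 min later. % inhibition is the difference between first and second bradycardia at peak, each animal its own control. Means ± SEM, groups of 3–16 rats.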

[2] = molecular target: T1, Serotonin 3 (5-HT3) receptor (Rattus norvegicus); experiment: 5-hydroxytryptamine 3 receptor antagonistic activity measured by inhibition of 5-HT-induced bradycardia (iv administration 10 ug/kg dose in urethane-anesthetized rats); type: functional, organism-based; how it was run: as §1
[3] = molecular target: T1, Serotonin 3 (5-HT3) receptor (Rattus norvegicus); experiment: 5-hydroxytryptamine 3 receptor antagonistic activity was measured by the inhibition of 5H+ T-induced bradycardia after iv administration of 3 ug/kg dose in urethane-anesthetized rats; type: functional, organism-based
How it was run: (§2)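 Urethane-anesthetized rats; antagonist or saline given iv via femoral vein after heart rate settled (≤5 min) from an initial 5HT challenge (30 µg/kg iv). 5HT was given again 15 min later. Peak bradycardia measured, each rat its own control; % inhibition = difference between first and second responses. Groups of 3–16 rats, means ± SEM.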

[4] = molecular target: T1, Serotonin 3 (5-HT3) receptor (Rattus norvegicus); experiment: 5-hydroxytryptamine 3 receptor antagonistic activity was measured by the inhibition of 5H+ T-induced bradycardia after iv administration of 1000 ug/kgetized rats; type: functional, organism-based; how it was run: as §1
[5] = molecular target: T1, Serotonin 3 (5-HT3) receptor (Rattus norvegicus); experiment: 5-hydroxytryptamine 3 receptor antagonistic activity as inhibition of 5-HT-induced bradycardia after iv administration of 100 ug/kg dose in urethane-anesthetized rats; type: functional, organism-based; how it was run: as §1
[6] = molecular target: T1, Serotonin 3 (5-HT3) receptor (Rattus norvegicus); experiment: Compound was tested for the inhibition of 5-HT-induced bradycardia after peroral administration of 3 ug/kg dose in urethane-anesthetized rats; type: functional, organism-based
How it was run: (§3)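 Fasted rats gavaged (5 mL/kg) with antagonist or vehicle (distilled water). Urethane anesthesia and surgical preparation followed, 15–20 min before 5HT challenge. 5HT 30 µg/kg iv given 1 h after dosing, with vehicle-treated rats as controls. Peak % inhibition of bradycardia in groups of 3–11, means ± SEM.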

[7] = molecular target: T1, Serotonin 3 (5-HT3) receptor (Rattus norvegicus); experiment: Compound was tested for the inhibition of 5-HT-induced bradycardia after peroral administration of 0.03 mg/kg dose in urethane-anesthetized rats at 16 hour; type: functional, organism-based; set-up: dose 0.03 mg/kg
How it was run: (§4)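 Duration study: antagonist or vehicle gavaged to conscious fasted rats (5 mL/kg). Rats were urethane-anesthetized and surgically prepared, then challenged with 5HT 0.03 mg/kg iv at the stated time after dosing. Vehicle-treated rats served as controls. Peak inhibition of bradycardia recorded in groups of 3–11, means ± SEM.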

[8] = molecular target: T1, Serotonin 3 (5-HT3) receptor (Rattus norvegicus); experiment: Compound was tested for the inhibition of 5-HT-induced bradycardia after peroral administration of 0.03 mg/kg dose in urethane-anesthetized rats at 0.05 hour; type: functional, organism-based; set-up: dose 0.03 mg/kg; conditions: in the assay text read “0.5 hour” for “0.05 hour”; how it was run: as §4
[9] = molecular target: T1, Serotonin 3 (5-HT3) receptor (Rattus norvegicus); experiment: Compound was tested for the inhibition of 5-HT-induced bradycardia after intravenous administration of 1 ug/kg dose in urethane-anesthetized rats; type: functional, organism-based; how it was run: as §2
[10] = molecular target: T1, Serotonin 3 (5-HT3) receptor (Rattus norvegicus); experiment: Inhibition of 5-HT-induced bradycardia by 5-hydroxytryptamine 3+; type: functional
[11] = molecular target: T1, Serotonin 3 (5-HT3) receptor (Rattus norvegicus); experiment: Compound was tested for the inhibition of 5-HT-induced bradycardia after peroral administration of 0.03 mg/kg dose in urethane-anesthetized rats at 3 hour; type: functional, organism-based; set-up: dose 0.03 mg/kg; how it was run: as §4
[12] = molecular target: T1, Serotonin 3 (5-HT3) receptor (Rattus norvegicus); experiment: Compound was tested for the inhibition of 5-HT-induced bradycardia after peroral administration of 0.03 mg/kg dose in urethane-anesthetized rats at 6 hour; type: functional, organism-based; set-up: dose 0.03 mg/kg; how it was run: as §4
[13] = molecular target: T1, Serotonin 3 (5-HT3) receptor (Rattus norvegicus); experiment: Compound was tested for the inhibition of 5-HT-induced bradycardia after peroral administration of 0.03 mg/kg dose in urethane-anesthetized rats at 1 hour; type: functional, organism-based; set-up: dose 0.03 mg/kg; how it was run: as §4
[14] = molecular target: T1, Serotonin 3 (5-HT3) receptor (Rattus norvegicus); experiment: Compound was tested for the inhibition of 5-HT-induced bradycardia after peroral administration in urethane-anesthetized rats
[15] = molecular target: T1, Serotonin 3 (5-HT3) receptor (Rattus norvegicus); experiment: Compound was tested for the inhibition of 5-HT-induced bradycardia after peroral administration of 30 ug/kg dose in urethane-anesthetized rats; type: functional, organism-based; how it was run: as §3
[16] = molecular target: T1, Serotonin 3 (5-HT3) receptor (Rattus norvegicus); experiment: Compound was tested for the inhibition of 5-HT-induced bradycardia after intravenous administration of 0.3 ug/kg dose in urethane-anesthetized rats; type: functional, organism-based; how it was run: as §2
[17] = molecular target: T1, Serotonin 3 (5-HT3) receptor (Rattus norvegicus); experiment: Compound was tested for the inhibition of 5-HT-induced bradycardia after peroral administration of 10 ug/kg dose in urethane-anesthetized rats; type: functional, organism-based; how it was run: as §3
[18] = test system: Serotonin 3 receptor (Cavia porcellus); experiment: In vitro binding affinity was measured for 5-hydroxytryptamine 3 receptor in the guinea pig ileum.

Compound: CN1C2CCC1CC(OC(=O)c1ccc3c(c1)oc1ccccc13)C2 (configuration not stated)
inhibition [1]: 1.5%

Compound: CN1C2CCC1CC(OC(=O)c1cccc3c1OC(C)(C)C3)C2 (configuration not stated)
inhibition [2]: 38%
inhibition [3]: 20.8%

Compound: CN1C2CCC1CC(OC(=O)c1cccc3oc4ccccc4c13)C2 (configuration not stated)
inhibition [2]: 0%
inhibition [4]: 66.3%
inhibition [5]: 12.4%

Compound: COc1cc2c(c(C(=O)NC3CC4CCC(C3)N4C)c1)OC(C)C2 (configuration not stated)
inhibition [2]: 28.9%

Compound: CC1Cc2cc(F)cc(C(=O)OC3CC4CCC(C3)N4C)c2O1 (configuration not stated)
inhibition [2]: 32.2%

Further lines, results first:

inhibition [2]: 2.9%
Compound: COc1cc2c(c(C(=O)NC3CC4CCC(C3)N4C)c1)OC(C)(C)C2 (configuration not stated)

inhibition [2]: 1.9%
Compound: CN1C2CCC1CC(NC(=O)c1ccc(Cl)c3c1OC(C)(C)C3)C2 (configuration not stated)

inhibition [2]: 87.1%
inhibition [3]: 11.2%
Compound: Cc1cc2c(c(C(=O)NC3CC4CCC(C3)N4C)c1)OC(C)(C)C2 (configuration not stated)

inhibition [6]: 19.1%
inhibition [7]: 0%
inhibition [8]: 86.4%
inhibition [9]: 66.2%
ED50 [10]: 0.9 µg/kg
inhibition [11]: 61.1%
inhibition [12]: 81.4%
inhibition [13]: 77.6%
ED50 [14]: 9.2 µg/kg
inhibition [15]: 77.6%
inhibition [16]: 10.8%
inhibition [17]: 57.1%
-Log KB [18]: 8.78
inhibition [3]: 84.4%
Compound: CN1[C@@H]2CC[C@H]1C[C@@H](NC(=O)c1cc(Cl)cc3c1OC(C)(C)C3)C2 (stereo in doubt)

inhibition [2]: 54.7%
Compound: CN1C2CCC1CC(NC(=O)c1cc(O)cc3c1OC(C)(C)C3)C2 (configuration not stated)
